# High-throughput results as filed in PubChem BioAssay.
# Sampled rows, rich in hits. Any-hit rate of the full collection: about 1.5%.
# Mdm2 ligase inh = inhibitors of human Mdm2 E3 ubiquitin ligase; cell-based MDM2 ubiquitination luciferase reporter, 2 h; 0 = plate control, 100 = twice control, blank-subtracted; signal enhancement, % at 5 µM; hit rate 0.11% among 210,000; AID 1230;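 active = signal enhancement of 30% or more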;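 also: luminescence tracks abundance of the self-degrading MDM2-luciferase fusion protein; higher signal means inhibition of MDM2 E3 ligase activity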
#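 Test system: mammalian cells stably expressing self-ubiquitinating, self-degrading MDM2 E3–luciferase fusion; Amount: 2000 cells in each well; Medium: DMEM; Schedule: 4 h settle plus 2 h compound, 37 °C; Technique: SteadyLite luciferase luminescence after 15 min room-temperature reagent incubation; Benchmarks: plate control and blank wells.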
# Wee1 degr inh = human Wee1 degradation inhibition, primary screen; P30291; hit rate 1.2% among 220,000; reporter increase, % at 5 µM; HeLa Luc-Wee1K328M stability, luciferase luminescence; 100% = proteasome inhibitor MG132 effect; AID 1321;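 active = activation above the mean of all tested compounds plus 3 SD, set per screening run, cut at about 8.8% in these data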;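 also: cells exposed to compound for 20 h before luminescence read; 0% = DMSO alone and 100% = MG132 at 30 µM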
# Target sequence (P30291 whole entry K328M): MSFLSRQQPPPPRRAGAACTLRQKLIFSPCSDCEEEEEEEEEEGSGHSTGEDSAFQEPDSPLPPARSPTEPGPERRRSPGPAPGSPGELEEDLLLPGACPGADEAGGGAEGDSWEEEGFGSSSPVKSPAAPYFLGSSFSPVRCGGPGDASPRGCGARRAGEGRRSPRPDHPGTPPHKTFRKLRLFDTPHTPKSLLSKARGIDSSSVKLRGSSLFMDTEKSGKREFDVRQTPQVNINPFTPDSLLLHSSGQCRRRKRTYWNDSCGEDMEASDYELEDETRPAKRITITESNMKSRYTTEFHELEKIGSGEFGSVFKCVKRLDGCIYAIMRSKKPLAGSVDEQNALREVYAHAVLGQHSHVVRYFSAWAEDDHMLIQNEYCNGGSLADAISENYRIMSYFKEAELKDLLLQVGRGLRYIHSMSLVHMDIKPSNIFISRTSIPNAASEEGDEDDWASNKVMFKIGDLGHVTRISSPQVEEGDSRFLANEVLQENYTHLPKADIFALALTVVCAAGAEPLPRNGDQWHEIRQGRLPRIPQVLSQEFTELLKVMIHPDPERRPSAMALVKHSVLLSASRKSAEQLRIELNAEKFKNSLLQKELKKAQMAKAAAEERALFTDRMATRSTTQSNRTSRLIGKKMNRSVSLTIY
# Hsp70 activator = transcriptional activators of Hsp70; hit rate 0.04% among 200,000; HeLa Hsp70 promoter luciferase reporter, luminescence; scaled: vehicle 0, proteasome-inhibitor control 100%; activation, % at 10 µM; AID 1203;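 active = activation above the mean across all tested compounds plus 3 SD, cutoff set per campaign, cut at about 5.5% in these data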;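 also: 100% = MG132 at 30 µM as the positive control and 0% = DMSO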
# Pf gametocyte = inhibitors of late stage P. falciparum gametocyte viability; P. falciparum stage V gametocytes, ATP luminescence, 24 h; inhibition, % at 10.9 µM; hit rate 0.065% among 150,000; AID 743093;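 active = inhibition above the mean plus 3 SD of compounds within the control limits, set per campaign, cut at about 38% in these data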;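 also: 0% = DMSO wells and 100% = medium only without gametocytes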
# Calpain2 inh = inhibitors of pig calpain II; AID 1236; inhibition, % at 16 µM; purified calpain II, fluorogenic peptide substrate, 30 min; hit rate 0.37% among 220,000;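 active = inhibition above about 50%, limit read from the data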
# Starred values were filed as active, the others as inactive; i = inactive; x = not tested or not shown.
SMILES,Mdm2 ligase inh,Wee1 degr inh,Hsp70 activator,Pf gametocyte,Calpain2 inh
O=c1c2c(-c3cccs3)csc2ncn1-n1cccc1,-3,0,0,x,81*
Oc1c(N=Nc2ccccc2)sc2ccccc12,-51,9.8*,x,6,-10
O=C(NC1=NCCS1)c1cccc(OC(F)F)c1,-19,11*,0,-4,-3
Cn1c(N)c(C(=O)COC(=O)CCCc2nc3ccccc3s2)c(=O)n(C)c1=O,-11,0,0,x,51*
CCc1cc2c(N=Nc3c(O)[nH]c4ccccc34)ncnc2s1,-6,0,0,x,-19
COc1ccc(-c2[nH]ncc2CN2CCCC2c2nonc2C)c(F)c1 (stereo not given),-82,2,0,39*,19
CCC(C(=O)NCCc1ccc(S(N)(=O)=O)cc1)c1ccccc1 (stereo not given),x,x,x,10,x
O=C(CSc1ccc(-c2cccc([N+](=O)[O-])c2)nn1)NC1CCCC1,4,0,0,11,10
C(=C\c1ccccc1)/CSc1ccccn1,-13,9.2*,0,13,32
Cc1cc(=O)n2[nH]c(N3C(=O)CCC3=O)nc2n1,30*,-2,0,x,-13
O=C(O)c1ccc(NS(=O)(=O)c2ccc3c(c2)OCCCO3)cc1,3,2,0,-3,10
O=C(CC1S/C(=N/N=C/c2c[nH]c3ccccc23)NC1=O)Nc1ccccc1 (stereo not given),9,-3,0,12,7
Nc1[nH]c(N=NC(=O)c2ccccc2)c2ccccc12,-44,10*,0,-11,5
Cc1cc(C)c(NC(=O)Cn2cc3c(n2)CCCC3)c(C)c1,-20,0,0,x,69*
Cn1cc(C[C@H](NC(=O)OC(C)(C)C)C(=O)N[C@@H](CO)Cc2ccccc2)c2ccccc21,x,x,x,-23,x
Cc1onc(-c2ccccc2)c1-c1csc(N/N=C/c2ccccc2Cl)n1,-13,0,x,-27,1
CCOc1nc(-c2ccccc2)ncc1Oc1ccccc1,x,x,x,-15,x
COc1cc([N+](=O)[O-])ccc1NC(=O)CN1C(=O)NC2(CCCCC2C)C1=O (stereo not given),x,x,x,8,x
CC12COC3(C(=O)Nc4ccc5ccccc5c4)CC1CCC32C (stereo not given),3,9.3*,0,-3,37
COC(=O)c1sc(NC(=S)NC(=O)c2cccc(Br)c2)nc1C,x,x,x,5,x
COC(=O)/C=c1/sc2n(c1=O)CCN=2,-6,9.2*,0,-22,-9
Cc1noc(NS(=O)(=O)c2ccc(NC(=O)c3ccc(N4C(=O)c5ccccc5C4=O)cc3)cc2)c1C,-7,2,0,-18,83*
CCS(=O)(=O)NCC(c1cccnc1)N1CCN(c2ccc(OC)cc2)CC1 (stereo not given),-18,0,0,-5,63*
Cc1ccc(NC(=O)CCC2CC(C)(C)OC2=O)cc1 (stereo not given),31*,-1,0,-51,-27
Cc1ccc(/C(C#N)=C\c2ccc(N3CCOCC3)o2)cc1,11,0,1,-3,12
SMILES,Mdm2 ligase inh,Wee1 degr inh,Hsp70 activator,Pf gametocyte,Calpain2 inh
CC(C)c1ccccc1NS(C)(=O)=O,4,16*,0,x,-27
CC(=O)Nc1ccc(S(=O)(=O)NCC2CCC(C(=O)NCCC3=CCCCC3)CC2)cc1 (stereo not given),x,0,0,7,52*
Cc1ccc(-c2csc3ncnc(NCCC(=O)O)c23)cc1C,x,x,x,-12,x
CC1CN(Cc2c(O)ccc3c2oc(=O)c2ccccc23)CC(C)O1 (stereo not given),x,-2,x,4,80*
O=C(Nc1ccc(Cl)cc1)c1ccc(OC2CSC2)cc1,-11,21*,0,3,50
CCOCCN1CCN(C2c3ccccc3CSc3ccccc32)CC1 (stereo not given),x,x,x,-16,x
CCN(c1ccccc1)S(=O)(=O)c1ccc(Cl)c(NC(=O)CN2C(=O)NC3(CCCC3)C2=O)c1,x,-2,x,15,6
CCCC(C)NC(=O)CN1C(=O)c2cccc3cccc1c23 (stereo not given),x,x,x,6,x
Cc1cc(C)n2c(nc3ccccc32)c1C(=O)NN,-11,1,x,-5,-332
O=C(NCc1ccccc1)C1CCN(S(=O)(=O)N2CCCCCC2)CC1,2,9.5*,0,-3,15
Cc1cc(NC(=O)c2cccc(Br)c2)no1,x,x,x,-8,x
O=C(Nc1nnc(-c2cccs2)o1)c1cc(-c2ccccc2)nc2ccccc12,x,9.5*,0,x,-59
CCOCCCNC(=O)c1c(N)n(-c2ccc3c(c2)OCO3)c2nc3ccccc3nc12,-13,9.4*,x,-9,-28
CCNC(=S)NCc1ccc2c(c1)OCO2,-10,-1,0,x,-7
NC(=O)N(CCC(=O)O)c1ccccc1,-8,10*,0,11,3
CSc1ccc(CN2CCN(CCC(C)C)C(CCO)C2)cc1 (stereo not given),-10,10*,0,-24,1
CSc1nc(=S)n(-c2ccc([N+](=O)[O-])cc2)c(C)c1C(C)=O,x,x,x,3,x
COc1ccc(-c2noc(Cc3ccccc3OC)n2)cc1,-6,8.9*,0,x,-1
c1ccc(-c2cn(-c3ccccc3)c3ncnc(N4CCCCC4)c23)cc1,-1,0,0,7,53*
CN(C)C(=O)c1ccc(-c2nnc(OCc3nc4ccccc4n3C)c3ccccc23)cc1,x,x,x,-3,x
O=C(O)COn1c(-c2ccccc2)nc2ccc([N+](=O)[O-])cc21,-10,11*,0,-15,2
COc1ccccc1CNC(=O)CCS(=O)(=O)c1cccc2nonc12,-13,9.8*,0,x,20
O=C(O)c1ccccc1NN=C1CCCCC1,-11,9.8*,0,26,10
CCSc1nnc(NC(=O)CSc2nnc(C)c(=O)n2N)s1,2,1,0,1,40
COc1cccc(C2=CC(c3ccc(OC)c(OC)c3)NC(=S)N2)c1 (stereo not given),-19,2,x,3,59*
CCN(C(=O)COC(=O)c1cc(-c2ccccc2)nn1-c1ccccc1)C1CCS(=O)(=O)C1 (stereo not given),-14,10*,0,x,-9
CN(C)/N=C/C=C1\CCC/C(=C\c2ccc(F)c(F)c2)C1=O,15,10*,5,16,-38
COCCn1c(SCc2ccccc2F)nc2ccccc2c1=O,-14,-1,1,-5,51*
CN(C)c1ccc(C(=O)/C=C/c2ccco2)cc1,-39,9.4*,0,-2,-3
COc1ccc(CN2C(=O)[C@H]3Cc4c([nH]c5ccccc45)C(C)(C)N3C2=O)cc1,x,x,x,-25,x
